According to publication PMC5615155 (Toxicology Reports, 2017):
“Also recorded” adds a separate entry of the source.

Assays:
CYP2C9 = CYP2C9 (Homo sapiens, UniProt P11712); assay: CYP inhibition, spectrofluorimetric; type: biochemical; details: recombinant human CYP2C9 expressed in insect Sf9 cells
How it was run: (§1)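 Inhibition was assayed with recombinant human CYP isoforms expressed in insect Sf9 cells. Turnover of spectrofluorimetric substrates was read by fluorescence. Test compound was tested at a single concentration of 10 μM.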

[1] = 28-day dose-range finding dietary toxicity study; type: in vivo, CD [Crl:CD(SD)] rats
How it was run: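 This 28-day dose-range-finding study used CD [Crl:CD(SD)] rats, 8/sex/group. Rats received test compound continuously in the diet at nominal 10, 30 or 100 mg/kg bw/day; controls got untreated diet. Dietary concentration (ppm) was adjusted weekly from body weight and food consumption to keep mg/kg bw/day doses constant. NOAEL was set from the 28-day findings.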

[2] = in vitro microsomal metabolism; type: in vitro ADME, Sprague-Dawley rat; details: 10 μM, 0.5 mg/mL, +NADPH, 120 min
CYP2C19 = CYP2C19 (Homo sapiens, UniProt P33261); assay: CYP inhibition, spectrofluorimetric; type: biochemical; details: recombinant human CYP2C19 expressed in insect Sf9 cells
How it was run: as §1

E. coli strain WP2 uvrA = assay: bacterial reverse mutation test; type: cell-based; details: 100–5000 μg/plate, plate incorporation, ±S9
How it was run: (§2)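 GLP plate-incorporation Ames test per OECD 471 with S. typhimurium TA98, TA100, TA1535, TA1537 and E. coli WP2 uvrA, ± Aroclor 1254-induced male rat liver S9. An initial toxicity-mutation phase (1.5–5000 μg/plate) set the range for the confirmatory assay at 100, 333, 1000, 3333 and 5000 μg/plate. Negative and positive controls were included. Toxicity and precipitate were noted.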

CYP3A4 = CYP3A4 (Homo sapiens, UniProt P08684); assay: CYP inhibition, spectrofluorimetric; type: biochemical; details: recombinant human CYP3A4 expressed in insect Sf9 cells
How it was run: as §1

[3] = tested on: S. typhimurium strains TA98, TA100, TA1535, TA1537; assay: bacterial reverse mutation test; type: cell-based
How it was run: as §2

[4] = cited from earlier work

CYP2C19, sequence (P33261 whole entry): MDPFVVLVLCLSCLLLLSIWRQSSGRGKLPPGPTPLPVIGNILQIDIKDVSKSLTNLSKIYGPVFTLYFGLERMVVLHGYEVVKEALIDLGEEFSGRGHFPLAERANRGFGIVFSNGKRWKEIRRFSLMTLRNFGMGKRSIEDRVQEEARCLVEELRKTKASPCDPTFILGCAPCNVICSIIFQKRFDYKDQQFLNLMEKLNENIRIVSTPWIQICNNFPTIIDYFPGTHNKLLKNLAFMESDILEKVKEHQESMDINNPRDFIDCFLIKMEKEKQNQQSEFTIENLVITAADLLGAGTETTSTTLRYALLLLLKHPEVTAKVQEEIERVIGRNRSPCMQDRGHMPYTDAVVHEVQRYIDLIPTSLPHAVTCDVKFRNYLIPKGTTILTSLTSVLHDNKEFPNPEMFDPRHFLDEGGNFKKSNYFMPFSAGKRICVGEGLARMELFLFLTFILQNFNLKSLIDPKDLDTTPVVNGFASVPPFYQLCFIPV
CYP2C9, sequence (P11712 whole entry, canonical isoform): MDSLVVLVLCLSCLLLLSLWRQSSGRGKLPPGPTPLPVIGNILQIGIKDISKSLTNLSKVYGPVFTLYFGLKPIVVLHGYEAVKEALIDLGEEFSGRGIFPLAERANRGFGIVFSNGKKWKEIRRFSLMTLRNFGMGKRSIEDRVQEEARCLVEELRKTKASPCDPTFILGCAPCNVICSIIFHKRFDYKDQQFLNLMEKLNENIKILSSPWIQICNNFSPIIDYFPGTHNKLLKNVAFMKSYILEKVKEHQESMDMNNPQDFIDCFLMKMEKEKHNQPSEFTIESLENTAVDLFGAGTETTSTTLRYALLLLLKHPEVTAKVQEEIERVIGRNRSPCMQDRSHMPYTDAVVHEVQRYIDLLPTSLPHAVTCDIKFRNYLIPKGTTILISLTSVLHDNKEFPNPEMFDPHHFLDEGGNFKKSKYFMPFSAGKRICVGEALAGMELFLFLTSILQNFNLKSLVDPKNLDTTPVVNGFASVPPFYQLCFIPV
CYP3A4, sequence (P08684 whole entry): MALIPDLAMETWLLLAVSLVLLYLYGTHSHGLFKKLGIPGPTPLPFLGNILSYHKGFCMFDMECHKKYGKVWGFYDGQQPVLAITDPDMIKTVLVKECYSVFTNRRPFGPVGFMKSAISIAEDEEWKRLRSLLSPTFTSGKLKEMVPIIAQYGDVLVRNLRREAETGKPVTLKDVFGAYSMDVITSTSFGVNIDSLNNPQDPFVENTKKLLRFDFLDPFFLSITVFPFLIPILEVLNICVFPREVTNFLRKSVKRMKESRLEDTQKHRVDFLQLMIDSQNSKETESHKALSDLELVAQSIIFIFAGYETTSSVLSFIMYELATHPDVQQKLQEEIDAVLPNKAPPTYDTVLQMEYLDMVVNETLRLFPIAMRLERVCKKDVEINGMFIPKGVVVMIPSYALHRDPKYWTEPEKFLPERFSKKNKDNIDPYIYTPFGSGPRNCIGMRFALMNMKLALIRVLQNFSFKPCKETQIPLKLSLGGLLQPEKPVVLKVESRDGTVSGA

## Cc1cc(C(=O)NC(C)(C)COc2cccc3c2C(N)=NS(=O)(=O)N3)cc(C)n1 [S2218, N-(1-((4-amino-2,2-dioxido-1H-benzo[c][1,2,6]thiadiazin-5-yl)oxy)-2-methylpropan-2-yl)-2,6-dimethylisonicotinamide]
CYP2C9
  inhibition at 10 μM: ≤ 7%
[1]; 10, 30, 100 mg/kg bw/day food ad-mix
  Findings: Slight increase in food consumption and mean body weight in males at 10 and 30 mg/kg bw/day
[1]; both, CD [Crl:CD(SD)], rat, in vivo, oral
  NOAEL at 28 days: 100 mg/kg/day
[2]
  % MS (EIC) peak area of parent relative to time 0: 96.5 ± 0.4%
CYP2C19
  inhibition at 10 μM: ≤ 7%
E. coli strain WP2 uvrA
  Reverse mutation (in vitro), result: not mutagenic; also recorded: Negative
CYP3A4
  inhibition at 10 μM: ≤ 7%
[3]; 100–5000 μg/plate, plate incorporation, ±S9
  Reverse mutation (in vitro), result: not found to be mutagenic; also recorded: Negative
[3]; all tester strains, ±S9, up to 5000 μg per plate
  cytotoxicity (background lawn / revertant colonies): No cytotoxicity
[3]; confirmatory mutagenicity assay
  concentration at which precipitate was observed: ≥ 3333 μg per plate
[3]; initial toxicity-mutation assay
  concentration at which precipitate was observed: 5000 μg per plate
[4]
  photostability to UV light vs S6973 and S617: significantly improved photostability
